Results from ChEMBL document CHEMBL1125910, “Design of a well-absorbed renin inhibitor” (J Med Chem, 1991).

Columns and labels:
Renin [1] = target: T1, Renin (Homo sapiens, UniProt P00797); assay: Compound was evaluated for the inhibitory concentration against purified human renal renin at pH 6.5
T1 sequence (P00797 whole entry): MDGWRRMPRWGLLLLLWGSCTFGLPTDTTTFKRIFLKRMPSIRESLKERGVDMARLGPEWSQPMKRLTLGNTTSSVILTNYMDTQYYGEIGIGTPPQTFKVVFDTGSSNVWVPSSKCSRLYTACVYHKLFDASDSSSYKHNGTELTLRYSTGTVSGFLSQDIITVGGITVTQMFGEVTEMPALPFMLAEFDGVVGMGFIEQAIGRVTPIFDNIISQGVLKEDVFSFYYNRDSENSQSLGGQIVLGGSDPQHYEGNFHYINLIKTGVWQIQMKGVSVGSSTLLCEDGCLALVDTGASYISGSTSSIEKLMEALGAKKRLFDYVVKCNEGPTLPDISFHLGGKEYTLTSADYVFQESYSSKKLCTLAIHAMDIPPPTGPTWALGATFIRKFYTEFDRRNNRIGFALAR

Renin [2] = target: T1, Renin; assay: Compound was evaluated for the inhibitory concentration against human plasma renin at pH 7.4; format: cell-free
Outline: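 Renin inhibition assayed in human plasma, with plasma renin as the enzyme source, at pH 7.4. IC50 reported in nM.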

Rattus norvegicus [3] = assay: Upon intraduodenal administration in rats at a dose of 10 mg/kg, portal plasma levels calculated after 10 min.; format: functional, organism-based; design: dose 10 mg/kg
Outline: (§1)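 Anesthetized rats given 10 mg/kg intraduodenally. Blood sampled at 10 and 30 min from the portal vein and from the systemic circulation. Drug level in plasma measured by renin inhibition assay, reported in ng/mL as mean ± SE, n = 3 (some groups 5 or 6).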

Rattus norvegicus [4] = assay: Upon intraduodenal administration in rats at a dose of 10 mg/kg, systemic plasma levels calculated after 30 min.; format: functional, organism-based; design: dose 10 mg/kg; outline: as §1
Cathepsin D (Bos taurus) [5] = target: T2, Cathepsin D (Bos taurus) (UniProt P80209); assay: Inhibitory activity against cathepsin D in bovine at 1*10e-5 M concentration.
T2 sequence (whole entry): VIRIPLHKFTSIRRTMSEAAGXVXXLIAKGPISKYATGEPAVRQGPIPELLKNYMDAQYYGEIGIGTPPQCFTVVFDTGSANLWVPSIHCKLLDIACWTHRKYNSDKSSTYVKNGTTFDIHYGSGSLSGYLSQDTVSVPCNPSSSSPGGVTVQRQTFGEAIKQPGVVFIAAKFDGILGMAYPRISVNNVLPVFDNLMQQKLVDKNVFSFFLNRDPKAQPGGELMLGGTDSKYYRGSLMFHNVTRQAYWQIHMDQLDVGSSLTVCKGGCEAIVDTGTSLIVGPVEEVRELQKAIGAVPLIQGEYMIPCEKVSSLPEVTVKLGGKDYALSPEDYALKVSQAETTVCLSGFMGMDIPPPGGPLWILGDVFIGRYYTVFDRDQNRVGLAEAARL
Outline: (§2)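 Bovine or human cathepsin D, assayed at pH 3.0; percent inhibition recorded with inhibitor at 1 × 10^-5 M, and also at 1 × 10^-7 M.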

Pepsin A (Sus scrofa) = Pepsin A (Sus scrofa) (UniProt P00791); assay: Inhibitory activity against pepsin in porcine at 1*10e-5 M concentration.; format: functional
Chain of Pepsin A (Sus scrofa) (P00791 60-385 limits assumed): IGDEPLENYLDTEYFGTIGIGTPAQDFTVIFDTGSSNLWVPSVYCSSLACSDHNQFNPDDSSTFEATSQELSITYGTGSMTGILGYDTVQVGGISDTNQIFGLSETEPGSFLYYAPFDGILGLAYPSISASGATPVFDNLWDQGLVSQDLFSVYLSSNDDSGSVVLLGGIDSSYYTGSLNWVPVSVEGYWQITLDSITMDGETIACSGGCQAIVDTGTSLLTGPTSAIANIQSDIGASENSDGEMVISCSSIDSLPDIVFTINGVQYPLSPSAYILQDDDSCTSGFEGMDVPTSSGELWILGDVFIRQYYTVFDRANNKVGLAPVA
Outline: (§3)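 Human or porcine pepsin, assayed at pH 2.0; percent inhibition recorded with inhibitor at 1 × 10^-5 M.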

[6] = target: Cathepsin D (Homo sapiens) (UniProt P07339); assay: Inhibitory activity against cathepsin D in human at 1*10e-5 M concentration.; outline: as §2
Chain of Cathepsin D (Homo sapiens) (P07339 65-162 limits assumed): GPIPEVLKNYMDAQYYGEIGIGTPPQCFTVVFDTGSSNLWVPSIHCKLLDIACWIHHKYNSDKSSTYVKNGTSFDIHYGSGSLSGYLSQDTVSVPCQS
Chain of Cathepsin D (Homo sapiens) (P07339 169-412 limits assumed): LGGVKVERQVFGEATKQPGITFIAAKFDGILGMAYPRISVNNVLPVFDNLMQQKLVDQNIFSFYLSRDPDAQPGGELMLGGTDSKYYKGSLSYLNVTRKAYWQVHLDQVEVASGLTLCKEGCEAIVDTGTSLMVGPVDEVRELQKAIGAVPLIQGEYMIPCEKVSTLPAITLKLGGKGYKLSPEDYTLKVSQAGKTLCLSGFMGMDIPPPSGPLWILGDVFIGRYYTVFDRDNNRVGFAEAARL

Cathepsin D (Bos taurus) [7] = target: T2, Cathepsin D (Bos taurus); assay: Inhibitory activity against cathepsin D in bovine at 1*10e-7 M concentration.; outline: as §2
Rattus norvegicus [8] = assay: Upon intraduodenal administration in rats at a dose of 10 mg/kg, portal plasma levels calculated after 30 min.; format: functional, organism-based; design: dose 10 mg/kg; outline: as §1
Rattus norvegicus [9] = assay: Upon intraduodenal administration in rats at a dose of 10 mg/kg, systemic plasma levels calculated after 10 min.; format: functional, organism-based; design: dose 10 mg/kg; outline: as §1
[10] = target: Cathepsin D (Homo sapiens) (UniProt P07339); assay: Inhibitory activity against cathepsin D in human at 1*10e-7 M concentration.; outline: as §2
Pepsin A (Homo sapiens) = Pepsin A (Homo sapiens) (UniProt P0DJD9); assay: Inhibitory activity against human pepsin at 1*10e-5 M; format: functional; outline: as §3
Chain of Pepsin A (Homo sapiens) (P0DJD9 63-388 limits assumed): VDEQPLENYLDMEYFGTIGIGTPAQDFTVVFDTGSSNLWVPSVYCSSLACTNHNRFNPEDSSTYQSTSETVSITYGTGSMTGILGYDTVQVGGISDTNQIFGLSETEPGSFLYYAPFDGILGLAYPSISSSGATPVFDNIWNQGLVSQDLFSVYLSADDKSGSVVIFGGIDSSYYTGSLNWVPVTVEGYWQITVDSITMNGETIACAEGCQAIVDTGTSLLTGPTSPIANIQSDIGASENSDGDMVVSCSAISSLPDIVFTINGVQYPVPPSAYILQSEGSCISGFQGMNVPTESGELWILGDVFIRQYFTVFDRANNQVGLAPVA

Row | Compound | IC50 (Renin [1]) [nM] | IC50 (Renin [2]) [nM] | inhibition (Cathepsin D (Bos taurus) [5]) [%] | inhibition (Pepsin A (Sus scrofa)) [%] | inhibition [6] [%] | inhibition (Cathepsin D (Bos taurus) [7]) [%] | inhibition [10] [%] | inhibition (Pepsin A (Homo sapiens)) [%] | Plasma level (Rattus norvegicus [3]) [ng/mL] | Plasma level (Rattus norvegicus [4]) [ng/mL] | Plasma level (Rattus norvegicus [8]) [ng/mL] | Plasma level (Rattus norvegicus [9]) [ng/mL]
1 | CCN1C[C@@H]([C@H](O)[C@H](CC2CCCCC2)NC(=O)[C@H](Cc2cn(C)cn2)NC(=O)[C@@H](CC(=O)N2CCOCC2)Cc2ccccc2)OC1=O | 7.4 | 58 | – | – | – | – | – | – | – | – | – | –
2 | CCN1C[C@@H]([C@H](O)[C@H](CC2CCCCC2)NC(=O)[C@H](Cc2cscn2)NC(=O)[C@@H](CC(=O)N2CCOCC2)Cc2ccccc2)OC1=O | 0.6 | 8.1 | 93 | 57 | 100 | 28 | 40 | 26 | 1900 | 300 | 1100 | 320
3 | CCN1C[C@@H]([C@H](O)[C@H](CC2CCCCC2)NC(=O)[C@H](Cc2cccs2)NC(=O)[C@@H](CC(=O)N2CCOCC2)Cc2ccccc2)OC1=O | 1.5 | 43 | – | – | – | – | – | – | – | – | – | –

Further lines, with some results ahead:

Row | IC50 (Renin [1]) [nM] | IC50 (Renin [2]) [nM] | inhibition (Cathepsin D (Bos taurus) [5]) [%] | inhibition (Pepsin A (Sus scrofa)) [%] | inhibition [6] [%] | inhibition (Cathepsin D (Bos taurus) [7]) [%] | inhibition [10] [%] | inhibition (Pepsin A (Homo sapiens)) [%] | Compound | Plasma level (Rattus norvegicus [3]) [ng/mL] | Plasma level (Rattus norvegicus [4]) [ng/mL] | Plasma level (Rattus norvegicus [8]) [ng/mL] | Plasma level (Rattus norvegicus [9]) [ng/mL]
4 | – | – | 2 | 2 | – | – | – | – | CCN1C[C@@H]([C@H](O)[C@H](CC2CCCCC2)NC(=O)[C@H](Cc2c[nH]cn2)NC(=O)[C@@H](CC(=O)N2CCOCC2)Cc2ccccc2)OC1=O | 280 | 34 | 390 | 55
5 | 1.1 | 21 | – | – | – | – | – | – | CCN1C[C@@H]([C@H](O)[C@H](CC2CCCCC2)NC(=O)[C@H](Cc2cc[nH]n2)NC(=O)[C@@H](CC(=O)N2CCOCC2)Cc2ccccc2)OC1=O | 28 | 7 | 58 | 6.7
